{"source": "ChEMBL document CHEMBL4316593", "about": "(Eur J Med Chem, 2019)", "assay": "Inhibition of RTK/PI3K/AKT/mTOR signaling in human U87 cells assessed as up regulation of IER3 gene expression at cytotoxic IC50 measured after 48 hrs relative to control", "type": "cell-based", "details": "U-87MG ATCC", "in_short": "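Cells were exposed for 48hrs at 37°C in humidified 5% CO₂ to the compound at its previously determined IC₅₀, with Cisplatin at its IC₅₀ and an untreated negative control alongside. Each condition was run in triplicate. RNA was isolated from all samples by the same protocol. Genes were called differentially expressed by DESeq2 at q-value < 0.05 and fold change > 1.5.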", "data": [{"smiles": "CC(=O)C(=NNc1ccccc1C#N)C(C)=O", "values": [{"measurement": "log2FC", "result": 0.384}]}]}
